Measurements of several laboratories.
Compare with care: the assays were run in different laboratories.
Target: Mitogen-activated protein kinase 13 (MAPK13, Homo sapiens, UniProt O15264)
Residues used in one study (O15264 1-365): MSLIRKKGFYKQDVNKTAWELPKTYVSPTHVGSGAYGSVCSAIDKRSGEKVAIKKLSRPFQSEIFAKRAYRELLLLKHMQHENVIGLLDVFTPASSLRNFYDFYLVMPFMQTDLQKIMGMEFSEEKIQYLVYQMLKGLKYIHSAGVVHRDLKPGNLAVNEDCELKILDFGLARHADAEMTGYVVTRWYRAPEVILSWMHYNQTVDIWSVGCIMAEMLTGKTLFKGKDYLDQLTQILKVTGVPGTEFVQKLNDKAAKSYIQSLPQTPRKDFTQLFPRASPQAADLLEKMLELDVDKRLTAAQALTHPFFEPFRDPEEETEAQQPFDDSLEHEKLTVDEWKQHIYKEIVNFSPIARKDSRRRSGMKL

CS(=O)(=O)N1CCCC(NC(=O)[C@H](CCC2CCCCC2)NC(=O)c2ccc(CNC(=O)c3cnc4ccccn34)cc2)C1 (stereo partly shown) — remaining binding (cell-free assay; competition with immobilised ligand; 0.1 µM): 100%
COc1cnc(Nc2cccc(S(N)(=O)=O)c2)nc1N1CCN(c2ccccc2)C(=O)C1 — remaining binding (binding; competition with immobilised ligand; 1 µM): 95%
O=C(c1ccc(Nc2ncc(Cl)c(-c3cc4ccccc4s3)n2)cc1)N1CCC(N2CCCC2)CC1 — remaining binding (binding; competition with immobilised ligand; 1 µM): 100%
C[C@@H]1CCN(c2nccc(-c3cnn4ncccc34)n2)C1 — remaining binding (binding; 1 µM): 93%
CN1CCN(c2cnc3c(C4CCN(C(=O)c5ccc(OC(F)(F)F)cc5N)CC4)ncnc3c2)CC1 — remaining binding (cell-free assay; competition with immobilised ligand; 1 µM): 100%
Nc1ncc2c(n1)-c1c([nH]c3ccc(C#CC4CC4)cc13)CCCC2 — remaining binding (binding; competition with immobilised ligand; 1 µM): 100%
O=C(Nc1c[nH]nc1C(=O)NC1CCNCC1)c1cc(F)cc(F)c1 — remaining binding (binding; competition with immobilised ligand; 1 µM): 92%
CNC(=O)[C@@H]1CC[C@@H](n2c(-c3ccc4cnccc4c3)nc3ccc(C(=O)NCc4cccc(C(N)=O)c4)cc32)C1 — remaining binding (binding; competition with immobilised ligand; 1 µM): 100%
NS(=O)(=O)c1cc(NC(=O)C2(c3ccccc3Cl)CC2)ccc1Oc1cccc(Cl)c1 — remaining binding (cell-free assay; competition with immobilised ligand; 1 µM): 88%
C[C@@H](c1ccc(-n2cnc3c(N)ncnc32)cc1)N1CCc2nn(C)c(Cc3ccccc3)c2C1=O — remaining binding (binding; competition with immobilised ligand; 0.1 µM): 83%
COc1ccnn2ncc(-c3ccnc(N(C)C)n3)c12 — remaining binding (binding; 1 µM): 100%
FC(F)(F)Oc1cccc(-c2cnc3ccc(-c4ccncc4)nn23)c1 — remaining binding (cell-free assay; competition with immobilised ligand; 5 µM): 97%
COc1ncc2cc3ccccc3nc2c1C#N — remaining binding (cell-free assay; competition with immobilised ligand; 5 µM): 79%
C[C@@]1(Cc2ccc(C#N)cc2)C(=O)N(c2cc(Cl)cc(Cl)c2)c2ncc(C(=O)NC3(c4nc(C5CCC5)no4)CC3)n21 — remaining binding (cell-free assay; competition with immobilised ligand; 1 µM): 100%
N[C@@H]1CCN(c2nccc(-c3cnn4ncccc34)n2)C1 — remaining binding (binding; 1 µM): 100%
O=C(c1ccc(Nc2ncc(Cl)c(-c3ccc(Cl)s3)n2)cc1)N1CCC(N2CCCC2)CC1 — remaining binding (binding; competition with immobilised ligand; 1 µM): 100%
Cc1cnn2ncc(-c3ccnc(N(C)C)n3)c2c1 — remaining binding (binding; 1 µM): 100%
CS(=O)(=O)NCC[C@H](NC(=O)c1cncc2c1cnn2-c1ccc(F)cc1)c1ccnc(S(C)(=O)=O)c1 — remaining binding (cell-free assay; competition with immobilised ligand; 1 µM): 100%
CC1CCCN1c1nccc(-c2cnn3ncccc23)n1 (stereo not shown) — remaining binding (binding; 1 µM): 100%
O=C(Nc1cnc(Oc2ccc(F)cc2)nc1)N1CCc2ncccc2[C@@H]1c1ccc(F)cc1 — remaining binding (cell-free assay; competition with immobilised ligand; 1 µM): 100%
CN(C)c1ncc(F)c(-c2cnn3ncccc23)n1 — remaining binding (binding; 1 µM): 96%
Cc1cnc(Nc2ccc(C(=O)N3CCC(N4CCCC4)CC3)cc2)nc1-c1cc2ccccc2s1 — remaining binding (binding; competition with immobilised ligand; 1 µM): 100%
